Most compounds without a hit are left out; they make up all but 2.8% or so of the library.
EP2 mod: EP2 receptor (human) modulation; P43116; EP2-expressing cells, cAMP HTRF FRET, PGE2 co-stimulation; induction, % at 25 µM; 0.83% of 260,000 active;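 active = compounds whose cAMP rise, as percent of the full-agonist control response, exceeds 60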;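 note: rat C6 glioma line stably carrying human EP2 under a CMV promoter; the protocol text gives 20 µM as final concentration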
Target sequence (P43116 whole entry, looked up): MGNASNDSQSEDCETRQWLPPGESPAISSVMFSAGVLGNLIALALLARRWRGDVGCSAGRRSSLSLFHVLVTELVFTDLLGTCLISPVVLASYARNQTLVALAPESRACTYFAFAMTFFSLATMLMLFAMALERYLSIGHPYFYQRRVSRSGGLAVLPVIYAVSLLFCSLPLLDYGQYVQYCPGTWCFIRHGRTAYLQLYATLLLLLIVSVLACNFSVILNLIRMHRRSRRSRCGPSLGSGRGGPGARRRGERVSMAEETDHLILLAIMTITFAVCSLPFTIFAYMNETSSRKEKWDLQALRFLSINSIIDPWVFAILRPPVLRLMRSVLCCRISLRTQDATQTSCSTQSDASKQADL
NPY1 pot ag: human NPY-Y1 potentiation or agonism, primary screen. P25929. NPY-Y1 expressing cells, potentiator/agonist activation. activation, % at 3.6 µM. 0.37% of 220,000 active. AID 1304; in the data active = activation above about 33%, passing the limit was not always enough;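 note: cells stimulated with NPY at EC10 then isoproterenol at EC100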
NPY Y2 blocker: NPY-Y2 (human) receptor antagonism; 0.99% of 140,000 active; inhibition, % at 2.7 µM; AID 793; P49146; NPY-Y2 expressing cells, antagonist mode; in the data active = inhibition above about 17%
NPY-Y2 PAM-ag: human NPY-Y2 potentiation or agonism, primary screen; cells expressing NPY-Y2, potentiator/agonist read-out; AID 1359; activation, % at 3.6 µM; P49146; 0.45% of 220,000 active; in the data active = activation above about 27%;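 note: cells stimulated with NPY near EC25 plus isoproterenol at EC100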
EP2 antag: blocks the human prostaglandin E2 receptor EP2 | P43116 | C6 glioma cells expressing human EP2, cAMP TR-FRET; cells stimulated with saturating PGE2 | inhibition, % at 25 µM | 0.52% of 260,000 active | AID 1422;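 active = percent inhibition above 40 after rounding to a whole number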;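 note: rat C6 glioma host cells with rolipram phosphodiesterase inhibitor present; the protocol text gives 20 µM as final concentration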
NPY-Y1 antag: NPY-Y1 (human) receptor antagonism | 1% of 200,000 active | HEK293-CNG Y1 cells, membrane potential fluorescence; NPY at EC95, then isoproterenol | inhibition, % at 3.6 µM;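 active = inhibition above the campaign mean inhibition of all tested compounds plus 3 SD, cut at about 20% in these data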
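Material: Y1- and CNG-channel-expressing HEK293 cells / Probe or stimulus: NPY 25 nM then isoproterenol 1 µM plus Ro 20-1724 25 µM / Doses: 3.6 µM single dose, DMSO 0.4% / Schedule: compound incubation 1 h at room temperature, readout 45 min post-stimulation / Signal: membrane potential fluorescence / Benchmarks: isoproterenol-only wells as full block versus NPY-plus-isoproterenol wells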
Hits are given with their value; – = inactive; · = no result shown; + = active, no number; ! = not active in a repeat.

SMILES | EP2 mod | NPY1 pot ag | NPY Y2 blocker | NPY-Y2 PAM-ag | EP2 antag | NPY-Y1 antag
Cc1cc2nc3ccc(=[N+](C)C)cc-3sc2cc1N | – | – | · | – | + | ·
C/C(=C\C(=O)c1ccc(Br)cc1)NCc1ccc2c(c1)OCO2 | – | – | – | – | – | 21
Cn1c(-c2ccc3c(c2)OCO3)cnc1NCc1ccccc1 | – | – | – | – | – | –
CCCC(=O)Nc1ccc2nc(CCC)n(Cc3ccc(Cl)cc3)c(=O)c2c1 | – | · | · | · | – | ·
O=C(CCCOc1ccccc1)Nc1ccc(Br)cc1 | · | – | – | – | – | 22
CCOC(=O)C1(C)C=C(Nc2ccc(OCC)cc2)C(=O)N1c1ccccc1 (stereo not drawn) | – | – | – | – | – | –
COC(=O)CC[C@@H](C)[C@@H]1CC[C@@H]2[C@H]3CC[C@H]4C[C@@H](O)CC[C@]4(C)[C@@H]3CC[C@]21C | – | · | · | · | 42.5 | ·
COC(=O)c1cc(-c2ccc(C(c3c(C)[nH][nH]c3=O)c3c(C)[nH][nH]c3=O)o2)ccc1Cl | – | · | · | · | 40 | ·
CC(=O)NC1C(=O)N(Cc2ccccc2)c2ccc(Br)cc21 (stereo not drawn) | – | – | · | – | – | ·
Cc1cccc(NC(=S)N2C3CCCC2CC(NC(=O)C(C)(C)C)C3)c1C (stereo not drawn) | – | · | · | · | – | ·
COc1ccc2cc(C)c3nn(CCNC(=O)c4noc5c4CCCC5)c(=O)n3c2c1 | – | · | · | · | – | ·
Cc1cccc(OCC(O)Cn2c(=N)n(Cc3ccccc3)c3ccccc32)c1 (stereo not drawn) | – | – | · | – | – | ·
Cc1cc(OCC(O)CN2CCN(C)CC2)ccc1C(C)C (stereo not drawn) | – | – | – | – | – | –
CCCn1nnc(NC(=O)c2sc3ccccc3c2Cl)n1 | – | – | – | – | 64 | –
CC1CC(C)CN(C(=O)COc2ccc([N+](=O)[O-])cc2Cl)C1 (stereo not drawn) | – | – | · | – | – | –
Cc1nnc(N2C(=O)C(O)=C(C(=O)c3ccco3)C2c2ccc(C(C)(C)C)cc2)s1 (stereo not drawn) | – | – | – | – | 57 | –
CC(=O)NC1(c2ccccc2F)CCN(Cc2cc3ccccc3nc2N(C)C)CC1 | – | · | · | · | – | ·
C/C(CCc1oc2ccc(Br)cc2c1-c1ccc(C)o1)=N/O | 63 | – | – | – | – | –
CCOC(=O)CNC(=O)CSc1nnc(Cn2nnc3ccccc32)n1C | – | · | · | · | – | ·
Cc1cc(C)n(CCCC(=O)N2CCc3c([nH]c4ccc(Cl)cc34)C2)n1 | – | · | · | · | – | ·
COc1cc(Cn2c(-c3ccc(O)c(OC)c3)nc3ccccc32)ccc1O | – | – | · | – | – | ·
O=C(c1cccs1)N1CCC[C@H]1Cn1nc(-c2ccc3c(c2)OCO3)ccc1=O | – | · | · | · | · | ·
Cc1ccc(Cn2ccc(=O)c(OCc3ccccc3)c2C)cc1 | – | – | – | – | – | –
O=C(Nc1ccccc1C(=O)N1CCCC1)c1ncoc1-c1ccccc1F | – | · | · | · | – | ·
C/C(N)=C(/C#N)C(=O)COC(=O)c1ccccc1Cc1ccccc1 | 63 | – | · | – | – | –
SMILES | EP2 mod | NPY1 pot ag | NPY Y2 blocker | NPY-Y2 PAM-ag | EP2 antag | NPY-Y1 antag
Cc1ccc(-c2nnc(-c3cccc(Br)c3)o2)cc1 | – | – | – | – | – | –
C[C@@H]1C=C[C@](Cc2ccccc2)(C(=O)NCCc2c[nH]c3ccccc23)N1C(=O)c1ccccc1 | – | – | 19 | – | – | 35
N=C1[C@H](O)[C@]2(I)c3ccccc3N3C(=N)[C@H](O)[C@@H]4c5ccccc5N1[C@@H]4[C@@H]32 | – | · | · | · | 68 | ·
O=c1c2ccccc2nc(/C=C/c2cccc([N+](=O)[O-])c2)n1CCO | – | – | – | – | – | –
O=[N+]([O-])c1cc2oc3c(c2c(C=NCc2ccccc2)c1O)CCCC3 | – | – | – | – | 48 | –
CCOC(=O)CNC(c1ccccc1)c1cc(Br)ccc1NC(=O)OCC (stereo not drawn) | – | – | – | – | – | –
COc1ccccc1C(=O)Nc1nnc(-c2ccco2)s1 | – | – | – | – | 43.6 | –
COc1ccccc1NC(=O)c1sc(NC(=O)COc2ccccc2)c(C#N)c1C | 66 | · | · | · | – | ·
CC(CC(=O)Nc1ncc([N+](=O)[O-])s1)c1ccccc1 (stereo not drawn) | – | – | · | – | – | –
